ChEMBL document CHEMBL4396895, “Identification and Optimization of Novel Cathepsin C Inhibitors Derived from EGFR Inhibitors” (J Med Chem, 2019)
The source made the active and inactive calls. No cut-off for these calls is given here.

Experiments:
Cytochrome P450 1A2 = biological target: T1, Cytochrome P450 1A2 (Homo sapiens, UniProt P05177); test: Inhibition of CYP1A2 (unknown origin); assay type: ADME
T1 sequence (P05177 whole entry): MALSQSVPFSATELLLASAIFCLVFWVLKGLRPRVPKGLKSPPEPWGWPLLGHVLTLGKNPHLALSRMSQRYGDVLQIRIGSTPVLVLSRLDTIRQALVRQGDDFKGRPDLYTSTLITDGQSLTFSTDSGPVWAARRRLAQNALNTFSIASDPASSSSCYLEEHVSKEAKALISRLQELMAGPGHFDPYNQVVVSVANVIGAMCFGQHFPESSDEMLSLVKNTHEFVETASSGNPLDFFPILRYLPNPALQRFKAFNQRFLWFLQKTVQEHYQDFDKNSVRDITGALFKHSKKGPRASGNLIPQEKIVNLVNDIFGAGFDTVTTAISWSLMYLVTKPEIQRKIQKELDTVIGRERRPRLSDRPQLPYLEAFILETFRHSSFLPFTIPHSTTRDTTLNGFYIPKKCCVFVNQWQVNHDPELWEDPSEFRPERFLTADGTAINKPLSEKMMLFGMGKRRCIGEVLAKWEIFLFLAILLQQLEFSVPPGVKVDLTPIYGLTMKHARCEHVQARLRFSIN
How it was run: (§1)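 Tested against recombinant human cytochrome P450 isoforms 1A2, 2D6, 3A4, 2C9 and 2C19.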

Mus musculus [1] = test: Protection against C57BL/6 mouse model of caerulein-induced acute pancreatitis assessed as reduction in CatC activity at 20 mg/kg, po pretreated twice daily for 6 days followed by caerulein-challenge at 1 hr interval for 8 hrs and measured 1 hr post-last caerulein-challenge
Cytochrome P450 2D6 = Cytochrome P450 2D6 (Homo sapiens, UniProt P10635); test: Inhibition of CYP2D6 (unknown origin); assay type: ADME; how it was run: as §1
[2] = Drug uptake in C57BL/6 mouse lung at 10 mg/kg, po by LC-MS/MS analysis; assay type: ADME, organism-based; settings: in vivo
Mus musculus [3] = test: In vivo inhibition of CatC in C57BL/6 mouse blood at 20 mg/kg, po single dose using Gly-Phe-AFC as substrate measured 8 hrs post dose for up to 90 mins by fluorescence assay relative to control; settings: C57BL/6, Blood
[4] = Half life in C57BL/6 mouse at 10 mg/kg, ip by LC-MS/MS analysis; assay type: ADME, organism-based; settings: in vivo
How it was run: (§2)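 Male C57BL/6 mice (n = 3) were dosed with a single IV dose of 2 mg/kg or an IP or PO dose of 10 mg/kg. Vehicle: 0.5% Methocel and 0.1% Tween-80 in citrate buffer, pH 3. Blood was drawn by eye puncture at several time points and analysed by LC-MS/MS. Parameters came from noncompartmental analysis of individual animals and are reported as means.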

[5] = Bioavailability in C57BL/6 mouse at 10 mg/kg, ip by LC-MS/MS analysis; assay type: ADME, organism-based; settings: in vivo; how it was run: as §2
[6] = Cmax in C57BL/6 mouse at 10 mg/kg, po by LC-MS/MS analysis; assay type: ADME, organism-based; set-up: dose 10 mg/kg, route oral; settings: in vivo; how it was run: as §2
Cytochrome P450 2C19 = Cytochrome P450 2C19 (Homo sapiens, UniProt P33261); test: Inhibition of CYP2C19 (unknown origin); assay type: ADME; how it was run: as §1
Mus musculus [7] = test: In vivo inhibition of CatC in po dosed C57BL/6 mouse blood assessed as reduction in CatG activation administered twice daily for 6 days using N-succinyl-Ala-Ala-Pro-Phe-pNA as substrate measured up to 90 mins by fluorescence assay; assay type: functional, organism-based
How it was run: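 C57BL/6 mice (20−25 g; n = 10 per group) received oral doses twice daily at 6.7, 20 or 60 mg/kg for 6 days. The vehicle group got 0.5% Methocel and 0.1% Tween-80 in 100 mM citrate buffer, pH 3. Blood was drawn by eye puncture 14 h after the last dose. Bone marrow was flushed from femurs and tibias with ice-cold RPMI 1640. Cells were lysed in 50 mM Tris pH 7.4, 750 mM NaCl, 1% Triton X-100, sonicated on ice and stored at −80 °C. Lysates were diluted by protein content, with blood diluted 5-fold more than marrow. Kinetics were followed for up to 90 min. Results are % of the vehicle mean.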

[8] = AUC infinity in C57BL/6 mouse at 10 mg/kg, po by LC-MS/MS analysis; assay type: ADME, organism-based; set-up: dose 10 mg/kg, time infinity, route oral; settings: in vivo; how it was run: as §2
[9] = Intrinsic clearance in rat liver microsomes assessed per mg protein measured after 60 mins in presence of NADPH by LC-MS/MS analysis; assay type: ADME, Microsome; settings: read-out: CLH
Dipeptidyl peptidase 1 [10] = biological target: T2, Dipeptidyl peptidase 1 (Homo sapiens, UniProt P53634); test: Inhibition of cathepsin C in human THP1 cells using H-Gly-Phe-AFC as substrate preincubated for 4 hrs followed by substrate addition and measured after 60 mins; assay type: cell-based
How it was run: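 THP1 or U937 cells, grown in RPMI 1640 with 10% FBS, were seeded at 1.0 × 10^6/mL. They were preincubated with threefold serial dilutions of compound for 4 h at 37 °C. H-Gly-Phe-AFC was then added from a 100 μM solution and fluorescence was read after 60 min at 37 °C. Values are means of at least two experiments.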

[11] = Cmax in C57BL/6 mouse at 10 mg/kg, ip by LC-MS/MS analysis; assay type: ADME, organism-based; set-up: dose 10 mg/kg, route intraperitoneal; settings: in vivo; how it was run: as §2
[12] = Toxicity in C57BL/6 mouse assessed as effect on WBC level at 60 mg/kg, po administered twice daily for 6 days; assay type: organism-based; settings: in vivo, 144 h
[13] = Half life in C57BL/6 mouse at 2 mg/kg, iv by LC-MS/MS analysis; assay type: ADME, organism-based; settings: in vivo; how it was run: as §2
[14] = Half life in C57BL/6 mouse at 10 mg/kg, po by LC-MS/MS analysis; assay type: ADME, organism-based; settings: in vivo; how it was run: as §2
[15] = biological target: Epidermal growth factor receptor (Homo sapiens, UniProt P00533); test: Inhibition of EGFR (unknown origin) up to 10 uM using biotin-labelled peptide as substrate preincubated for 2 hrs followed by substrate addition and measured after 30 mins by HTRF FRET assay
How it was run: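 EGFR WT was used at 0.1 nM final in 50 mM HEPES pH 7.0, 0.02% NaN3, 0.01% BSA, 0.1 mM orthovanadate, 10 mM MgCl2, 2.5 mM DTT, 6.25 nM SEB. It was preincubated with compound for 2 h. Biotin-peptide (1.4 μM) and ATP (20 μM) were then added for 30 min at RT. Read-out was HTRF/TR-FRET (Ex 320, Em 615/665 nm) with a sigmoidal curve fit.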

Dipeptidyl peptidase 1 [16] = biological target: T2, Dipeptidyl peptidase 1; test: Inhibition of CatL-activated recombinant human C-terminal His10-tagged cathepsin C (25 to 463 residues) expressed in mouse myeloma cells using Gly-Phe-AFC as substrate preincubated for 3 hrs followed by substrate addition and measured after 60 mins; assay type: cell-free
How it was run: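 Activated rhCatC was diluted to 4.4 nM in 25 mM MES, 50 mM NaCl, 5 mM DTT, 0.01% Triton X-100, pH 6.0. It was preincubated with compound (added in 10% DMSO) for 3 h at RT. Gly-Phe-AFC was then added to 100 μM final and read as fluorescence after 60 min. IC50 came from a sigmoidal nonlinear fit; values are means of at least two experiments.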

SMILES: C=CC(=O)Nc1cc(Oc2nc(Nc3ccc(N4CCN(C)CC4)cc3OC)ccc2N2CCCCC2)ccc1C
- IC50 (Cytochrome P450 1A2): > 10000 nM
- Activity (Mus musculus [1]): Active
- IC50 (Cytochrome P450 2D6): > 10000 nM
- Drug uptake [2]: Active
- inhibition in vivo at 20 mg/kg (Mus musculus [3]): 80%
- half-life [4]: 1.19 h
- bioavailability [5]: 20.3%
- Cmax [6]: 184 ng/mL
- IC50 (Cytochrome P450 2C19): > 10000 nM
- inhibition (Mus musculus [7]): Dose-dependent effect
- AUC(0-inf) [8]: 1360 ng·h/mL
- microsomal CLint [9]: 6.3 µL/min/mg
- IC50 (Dipeptidyl peptidase 1 [10]): 1.9 nM
- inhibition (Dipeptidyl peptidase 1 [10]): Dose-dependent effect
- Cmax [11]: 766 ng/mL
- Activity [12]: Non-Toxic
- half-life [13]: 1.62 h
- half-life [14]: 3.06 h
- inhibition [15]: inactive
- IC50 (Dipeptidyl peptidase 1 [16]): 17 to 17.3 nM
